# Experimental data from ChEMBL document CHEMBL3286180, “Efficacious inhaled PDE4 inhibitors with low emetic potential and long duration of action for the treatment of COPD” (J Med Chem, 2014).
# Active and inactive are the calls of the source. The calls are words filed in the database; no cut-off is given here.
# Legend:
# Rattus norvegicus [1] = experiment: Antiinflammatory activity in Sprague-Dawley rat assessed as inhibition of LPS-induced bronchoalveolar lavage neutrophils measured as terminal lung concentration at 0.3 mg/ml, inhalation administered as nebulized suspension treated 12 hrs before LPS; format: functional; settings: in the assay text read “nebulized solution” for “nebulized suspension”
# How it was run: (§1)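 Duration protocol: rats received a nose-only inhalation of nebulized aqueous compound solution 12 h before LPS challenge. Dose is expressed as mg/mL nebulizer concentration. Readout was LPS-induced pulmonary neutrophilia, with terminal lung concentration (nM) measured. Groups held 8−10 animals per treatment.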
# [2] = target: Voltage-gated inwardly rectifying potassium channel KCNH2 (Homo sapiens, UniProt Q12809); experiment: Inhibition of human ERG
# Voltage-gated inwardly rectifying potassium channel KCNH2, sequence (Q12809 whole entry): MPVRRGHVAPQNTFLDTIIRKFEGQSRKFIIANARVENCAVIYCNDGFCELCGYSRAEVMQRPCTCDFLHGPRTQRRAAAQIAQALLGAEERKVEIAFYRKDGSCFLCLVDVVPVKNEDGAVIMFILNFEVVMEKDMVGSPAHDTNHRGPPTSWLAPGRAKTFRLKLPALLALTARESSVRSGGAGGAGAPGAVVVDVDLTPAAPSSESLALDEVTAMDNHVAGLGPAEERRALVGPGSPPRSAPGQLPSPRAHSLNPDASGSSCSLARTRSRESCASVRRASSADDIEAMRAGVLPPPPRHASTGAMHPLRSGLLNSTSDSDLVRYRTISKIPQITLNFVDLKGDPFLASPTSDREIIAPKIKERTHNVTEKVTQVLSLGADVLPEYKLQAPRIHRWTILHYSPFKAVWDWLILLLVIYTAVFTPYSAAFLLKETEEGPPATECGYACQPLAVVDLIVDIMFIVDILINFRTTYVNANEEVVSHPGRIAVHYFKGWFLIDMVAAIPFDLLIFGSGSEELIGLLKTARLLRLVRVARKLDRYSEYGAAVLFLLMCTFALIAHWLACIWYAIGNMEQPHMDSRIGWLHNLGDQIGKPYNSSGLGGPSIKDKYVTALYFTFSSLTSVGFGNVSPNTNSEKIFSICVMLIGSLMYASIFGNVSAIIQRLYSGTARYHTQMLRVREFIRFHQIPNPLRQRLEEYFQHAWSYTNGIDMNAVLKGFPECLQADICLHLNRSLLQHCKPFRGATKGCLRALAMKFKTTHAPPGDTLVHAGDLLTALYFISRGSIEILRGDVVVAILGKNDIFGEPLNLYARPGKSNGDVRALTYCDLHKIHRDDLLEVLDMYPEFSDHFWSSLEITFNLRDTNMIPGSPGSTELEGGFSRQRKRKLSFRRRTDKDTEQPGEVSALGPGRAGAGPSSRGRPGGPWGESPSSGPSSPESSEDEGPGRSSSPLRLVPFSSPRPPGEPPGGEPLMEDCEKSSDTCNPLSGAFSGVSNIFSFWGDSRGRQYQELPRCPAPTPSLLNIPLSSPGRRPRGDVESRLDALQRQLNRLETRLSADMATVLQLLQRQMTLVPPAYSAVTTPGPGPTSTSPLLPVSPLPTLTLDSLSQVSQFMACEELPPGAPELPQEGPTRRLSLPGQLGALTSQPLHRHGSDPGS
# [3] = Volume of distribution at steady state in rat at 1 mg/kg, iv; format: ADME, organism-based; design: dose 1 mg/kg, route intravenous; settings: in vivo, read-out: Vdss
# [4] = Half life in rat at 1 mg/kg, it; format: ADME, organism-based; design: dose 1 mg/kg, route endotracheal; settings: in vivo, inhaled or intranasal
# How it was run: (§2)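 Rat pharmacokinetics were run at 1 mg/kg, given iv or by intratracheal instillation, with 2−3 animals per study.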
# PBMC = experiment: Antiinflammatory activity in human PBMC assessed as inhibition of LPS-induced TNFalpha production after 20 hrs by fluorescence linked immunosorbant assay; format: functional, cell-based
# Rattus norvegicus [5] = experiment: Antiinflammatory activity in Sprague-Dawley rat assessed as inhibition of LPS-induced bronchoalveolar lavage neutrophils measured as terminal lung concentration at 0.03 mg/ml, inhalation administered as […] treated 12 hrs before LPS; format: functional; how it was run: as §1
# [6] = target: T1, 3',5'-cyclic-AMP phosphodiesterase 4B (Rattus norvegicus, UniProt P14646)
# T1 sequence (P14646 whole entry): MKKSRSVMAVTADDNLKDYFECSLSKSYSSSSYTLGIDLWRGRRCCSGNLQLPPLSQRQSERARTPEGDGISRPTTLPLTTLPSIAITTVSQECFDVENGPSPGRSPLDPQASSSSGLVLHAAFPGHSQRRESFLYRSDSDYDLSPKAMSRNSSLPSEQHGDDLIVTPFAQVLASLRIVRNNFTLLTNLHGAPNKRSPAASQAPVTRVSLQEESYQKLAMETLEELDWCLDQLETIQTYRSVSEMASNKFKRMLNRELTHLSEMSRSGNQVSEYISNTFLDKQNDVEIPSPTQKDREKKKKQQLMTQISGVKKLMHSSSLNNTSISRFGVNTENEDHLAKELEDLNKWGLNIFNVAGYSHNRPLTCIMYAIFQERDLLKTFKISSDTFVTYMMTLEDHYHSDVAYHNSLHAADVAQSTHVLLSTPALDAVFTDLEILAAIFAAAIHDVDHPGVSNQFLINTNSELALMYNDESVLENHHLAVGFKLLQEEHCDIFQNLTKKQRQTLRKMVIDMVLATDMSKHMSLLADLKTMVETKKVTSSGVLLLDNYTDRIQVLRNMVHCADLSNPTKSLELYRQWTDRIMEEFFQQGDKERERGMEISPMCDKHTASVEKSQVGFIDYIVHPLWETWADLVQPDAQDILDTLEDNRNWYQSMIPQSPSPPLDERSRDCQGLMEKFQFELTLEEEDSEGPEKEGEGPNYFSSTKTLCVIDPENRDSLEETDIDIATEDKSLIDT
# [7] = target: T2, 3',5'-cyclic-AMP phosphodiesterase 4B (Homo sapiens, UniProt Q07343); experiment: Inhibition of human recombinant PDE4B using [3H]cAMP by packard topcount scintillation counting analysis
# T2 sequence (Q07343 whole entry): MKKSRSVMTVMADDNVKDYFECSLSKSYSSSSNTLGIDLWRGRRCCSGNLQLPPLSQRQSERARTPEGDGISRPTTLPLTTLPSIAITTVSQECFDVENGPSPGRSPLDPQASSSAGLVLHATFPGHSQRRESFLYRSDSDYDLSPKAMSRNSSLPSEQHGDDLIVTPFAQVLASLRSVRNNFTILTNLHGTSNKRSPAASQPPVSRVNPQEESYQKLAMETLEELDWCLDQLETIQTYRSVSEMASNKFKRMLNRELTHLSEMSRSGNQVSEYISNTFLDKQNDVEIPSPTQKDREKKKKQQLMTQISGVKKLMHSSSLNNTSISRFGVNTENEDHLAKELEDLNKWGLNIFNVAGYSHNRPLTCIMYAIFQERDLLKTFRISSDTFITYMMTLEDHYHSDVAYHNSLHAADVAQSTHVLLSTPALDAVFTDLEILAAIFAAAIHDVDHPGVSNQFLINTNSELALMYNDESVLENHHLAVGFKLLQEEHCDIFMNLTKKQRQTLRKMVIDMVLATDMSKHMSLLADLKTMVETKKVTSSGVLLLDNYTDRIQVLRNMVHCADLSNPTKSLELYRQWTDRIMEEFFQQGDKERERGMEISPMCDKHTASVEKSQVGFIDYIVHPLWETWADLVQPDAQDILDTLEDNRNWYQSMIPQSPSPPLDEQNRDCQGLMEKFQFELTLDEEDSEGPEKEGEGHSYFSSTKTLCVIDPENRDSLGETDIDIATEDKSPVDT
# [8] = target: 3',5'-cyclic-AMP phosphodiesterase 4A (Homo sapiens, UniProt P27815); experiment: Inhibition of human PDE4A1A using [3H]cAMP by packard topcount scintillation counting analysis
# 3',5'-cyclic-AMP phosphodiesterase 4A, sequence (P27815 whole entry): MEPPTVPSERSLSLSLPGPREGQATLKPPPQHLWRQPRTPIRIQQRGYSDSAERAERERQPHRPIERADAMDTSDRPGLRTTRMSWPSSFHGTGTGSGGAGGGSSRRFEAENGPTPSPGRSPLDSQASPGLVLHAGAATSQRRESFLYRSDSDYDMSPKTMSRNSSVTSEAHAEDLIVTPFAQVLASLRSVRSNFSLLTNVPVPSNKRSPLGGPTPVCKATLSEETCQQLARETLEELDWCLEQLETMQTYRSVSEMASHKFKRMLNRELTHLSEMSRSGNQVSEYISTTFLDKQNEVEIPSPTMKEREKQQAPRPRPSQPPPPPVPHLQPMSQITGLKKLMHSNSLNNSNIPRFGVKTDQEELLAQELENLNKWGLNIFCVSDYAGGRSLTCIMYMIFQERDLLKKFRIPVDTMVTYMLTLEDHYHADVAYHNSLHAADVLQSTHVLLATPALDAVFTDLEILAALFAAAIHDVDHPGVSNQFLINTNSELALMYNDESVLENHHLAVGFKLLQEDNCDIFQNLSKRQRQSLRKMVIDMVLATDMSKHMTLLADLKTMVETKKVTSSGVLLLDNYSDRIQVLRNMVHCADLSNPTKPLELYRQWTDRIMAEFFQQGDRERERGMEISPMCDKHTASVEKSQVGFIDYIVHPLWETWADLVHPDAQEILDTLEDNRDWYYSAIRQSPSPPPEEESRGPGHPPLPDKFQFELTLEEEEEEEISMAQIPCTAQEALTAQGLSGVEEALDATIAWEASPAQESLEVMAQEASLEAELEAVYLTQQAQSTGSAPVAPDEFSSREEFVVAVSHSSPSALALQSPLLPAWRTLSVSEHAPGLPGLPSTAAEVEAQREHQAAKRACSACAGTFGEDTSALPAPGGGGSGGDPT
# [9] = Apparent volume of distribution in dog; format: ADME, organism-based, Canis lupus familiaris; settings: in vivo, read-out: Vz/F
# [10] = Lipophilicity, log K of the compound; format: physicochemical; settings: octanol/water
# Rattus norvegicus [11] = experiment: Apparent volume of distribution in rat at 1 mg/kg, iv; format: ADME, organism-based; design: dose 1 mg/kg, route intravenous; settings: in vivo; how it was run: as §2
# Rattus norvegicus [12] = experiment: Antiinflammatory activity in nasally dosed Sprague-Dawley rat assessed as inhibition of LPS-induced bronchoalveolar lavage neutrophils measured as nebulizer concentration administered as […]; format: functional
# How it was run: (§3)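 ED80 was derived from the nose-only nebulized-solution dose response in rats dosed 30 min before LPS challenge, with neutrophilia as the readout. ED80 is given as nebulizer concentration, as the matching terminal total lung concentration, and as lung deposited dose estimated from measured filter sample and terminal lung levels.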
# [13] = Half life in dog; format: ADME, organism-based, Canis lupus familiaris; settings: in vivo
# [14] = Fraction unbound in human plasma; format: ADME, cell-free
# Rattus norvegicus [15] = experiment: Antiinflammatory activity in Sprague-Dawley rat assessed as inhibition of LPS-induced bronchoalveolar lavage neutrophils measured as terminal lung concentration at 0.01 mg/ml, inhalation administered as nebulized suspension; format: functional
# How it was run: (§4)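 Rats were given the compound as an aqueous nebulized aerosol by nose-only inhalation 30 min before LPS challenge. Dose is expressed as mg/mL nebulizer concentration. Lung neutrophilia was the readout, and terminal lung concentration (nM) was measured. Groups held 8−10 animals per treatment.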
# [16] = target: 3',5'-cyclic-AMP phosphodiesterase 4D (Homo sapiens, UniProt Q08499); experiment: Inhibition of human PDE4D using [3H]cAMP by packard topcount scintillation counting analysis
# [17] = target: T2, 3',5'-cyclic-AMP phosphodiesterase 4B; experiment: Inhibition of human recombinant PDE4B at high-affinity rolipram binding site
# [18] = Oral bioavailability in dog; format: ADME, organism-based, Canis lupus familiaris; settings: in vivo
# Rattus norvegicus [19] = experiment: Antiinflammatory activity in Sprague-Dawley rat assessed as inhibition of LPS-induced bronchoalveolar lavage neutrophils measured as terminal lung concentration at 0.1 mg/ml, inhalation administered as nebulized suspension; format: functional; how it was run: as §4
# [20] = Intrinsic clearance in rat hepatocytes measured per 10^6 cells; format: ADME, cell-based, Hepatocyte; settings: read-out: CLH
# Rattus norvegicus [21] = experiment: Antiinflammatory activity in Sprague-Dawley rat assessed as inhibition of LPS-induced bronchoalveolar lavage neutrophils measured as terminal lung concentration at 0.003 mg/ml, inhalation administered as nebulized suspension; format: functional; how it was run: as §4
# Rattus norvegicus [22] = experiment: Antiinflammatory activity in nasally dosed Sprague-Dawley rat assessed as inhibition of LPS-induced bronchoalveolar lavage neutrophils measured as lung deposited dose administered as […]; format: functional; how it was run: as §3
# Rattus norvegicus [23] = experiment: Antiinflammatory activity in Sprague-Dawley rat assessed as inhibition of LPS-induced bronchoalveolar lavage neutrophils measured as terminal lung concentration at 0.03 mg/ml, inhalation administered as nebulized suspension; format: functional; how it was run: as §4
# [24] = Intrinsic clearance in human liver microsomes; format: ADME; settings: read-out: CLH
# [25] = Clearance in rat at 1 mg/kg, iv; format: ADME, organism-based; design: dose 1 mg/kg, route intravenous; settings: in vivo; how it was run: as §2
# Rattus norvegicus [26] = experiment: Antiinflammatory activity in Sprague-Dawley rat assessed as inhibition of LPS-induced bronchoalveolar lavage neutrophils measured as terminal lung concentration at 0.1 mg/ml, inhalation administered as […] treated 12 hrs before LPS; format: functional; how it was run: as §1
# [27] = Lipophilicity, log D of the compound; format: physicochemical; settings: octanol/water
# [28] = Fraction unbound in rat plasma; format: ADME, cell-free
# Blood [29] = experiment: Antiinflammatory activity in human whole blood assessed as inhibition of LPS-induced TNFalpha production after 20 hrs by ELISA; format: functional, tissue-based
# [30] = Clearance in dog; format: ADME, organism-based, Canis lupus familiaris; settings: in vivo
# [31] = Volume of distribution at steady state in dog; format: ADME, organism-based, Canis lupus familiaris; settings: in vivo, read-out: Vdss
# Rattus norvegicus [32] = experiment: Antiinflammatory activity in nasally dosed Sprague-Dawley rat assessed as inhibition of LPS-induced bronchoalveolar lavage neutrophils measured as lung concentration administered as […]; format: functional; how it was run: as §3
# [33] = Half life in rat at 1 mg/kg, iv; format: ADME, organism-based; design: dose 1 mg/kg, route intravenous; settings: in vivo; how it was run: as §2
# Rattus norvegicus [34] = experiment: Antiinflammatory activity in Sprague-Dawley rat assessed as inhibition of LPS-induced bronchoalveolar lavage neutrophils at 0.1 mg/ml, inhalation administered as nebulized suspension; format: functional, organism-based; how it was run: as §4
# Rattus norvegicus [35] = experiment: Antiinflammatory activity in Sprague-Dawley rat assessed as inhibition of LPS-induced bronchoalveolar lavage neutrophils measured as LPS duration at 0.1 mg/ml, inhalation administered as nebulized suspension; format: functional, organism-based; how it was run: as §1
# Cytochrome P450 2D6 = Cytochrome P450 2D6 (Homo sapiens, UniProt P10635); experiment: Inhibition of CYP2D6 (unknown origin); format: ADME
# Cytochrome P450 2D6, sequence (P10635 whole entry): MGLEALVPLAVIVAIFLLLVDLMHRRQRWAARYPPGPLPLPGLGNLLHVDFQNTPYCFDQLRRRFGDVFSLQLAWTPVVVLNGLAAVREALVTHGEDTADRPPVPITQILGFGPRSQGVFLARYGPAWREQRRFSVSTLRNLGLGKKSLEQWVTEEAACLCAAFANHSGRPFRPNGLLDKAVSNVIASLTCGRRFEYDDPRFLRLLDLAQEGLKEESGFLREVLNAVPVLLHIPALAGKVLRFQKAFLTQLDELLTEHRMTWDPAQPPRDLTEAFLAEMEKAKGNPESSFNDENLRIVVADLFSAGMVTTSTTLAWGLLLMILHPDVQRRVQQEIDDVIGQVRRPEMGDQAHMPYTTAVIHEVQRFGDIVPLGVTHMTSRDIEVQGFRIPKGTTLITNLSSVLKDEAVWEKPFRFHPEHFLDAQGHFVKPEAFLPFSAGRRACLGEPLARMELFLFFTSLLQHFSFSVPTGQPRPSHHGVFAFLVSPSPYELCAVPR
# Cytochrome P450 2C19 = Cytochrome P450 2C19 (Homo sapiens, UniProt P33261); experiment: Inhibition of CYP2C19 (unknown origin); format: ADME
# Cytochrome P450 2C19, sequence (P33261 whole entry): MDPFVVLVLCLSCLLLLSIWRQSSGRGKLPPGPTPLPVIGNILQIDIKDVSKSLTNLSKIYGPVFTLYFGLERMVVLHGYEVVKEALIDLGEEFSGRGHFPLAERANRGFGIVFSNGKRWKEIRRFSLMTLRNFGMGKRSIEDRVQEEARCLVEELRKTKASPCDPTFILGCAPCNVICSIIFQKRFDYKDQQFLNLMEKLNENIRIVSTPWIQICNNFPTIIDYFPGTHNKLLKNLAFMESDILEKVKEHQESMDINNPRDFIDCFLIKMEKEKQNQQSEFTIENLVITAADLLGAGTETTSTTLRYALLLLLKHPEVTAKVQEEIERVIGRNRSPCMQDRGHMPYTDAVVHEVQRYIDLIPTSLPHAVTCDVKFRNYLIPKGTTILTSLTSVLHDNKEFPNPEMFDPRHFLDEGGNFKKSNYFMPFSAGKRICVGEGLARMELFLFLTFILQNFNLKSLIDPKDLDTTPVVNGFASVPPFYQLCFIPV
# [36] = Aqueous solubility of the compound at pH 7.4; format: physicochemical; settings: aqueous medium
# Cytochrome P450 2C9 = Cytochrome P450 2C9 (Homo sapiens, UniProt P11712); experiment: Inhibition of CYP2C9 (unknown origin); format: ADME
# Cytochrome P450 2C9, sequence (P11712 whole entry): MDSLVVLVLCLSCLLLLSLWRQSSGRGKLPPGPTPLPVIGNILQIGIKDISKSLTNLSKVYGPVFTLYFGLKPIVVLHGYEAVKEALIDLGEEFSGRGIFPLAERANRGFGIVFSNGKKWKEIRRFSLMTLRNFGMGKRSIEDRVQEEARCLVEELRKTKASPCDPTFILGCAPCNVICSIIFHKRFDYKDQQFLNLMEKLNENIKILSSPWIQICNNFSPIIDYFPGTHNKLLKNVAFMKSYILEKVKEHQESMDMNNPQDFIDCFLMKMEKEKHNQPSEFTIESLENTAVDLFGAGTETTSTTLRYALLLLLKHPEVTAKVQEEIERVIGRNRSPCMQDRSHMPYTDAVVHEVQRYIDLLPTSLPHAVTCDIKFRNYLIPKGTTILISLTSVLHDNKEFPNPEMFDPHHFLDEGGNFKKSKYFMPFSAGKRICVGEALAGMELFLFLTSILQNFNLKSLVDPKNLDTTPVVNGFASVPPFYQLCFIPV
# Cytochrome P450 3A4 = Cytochrome P450 3A4 (Homo sapiens, UniProt P08684); experiment: Inhibition of CYP3A4 (unknown origin); format: ADME
# Cytochrome P450 3A4, sequence (P08684 whole entry): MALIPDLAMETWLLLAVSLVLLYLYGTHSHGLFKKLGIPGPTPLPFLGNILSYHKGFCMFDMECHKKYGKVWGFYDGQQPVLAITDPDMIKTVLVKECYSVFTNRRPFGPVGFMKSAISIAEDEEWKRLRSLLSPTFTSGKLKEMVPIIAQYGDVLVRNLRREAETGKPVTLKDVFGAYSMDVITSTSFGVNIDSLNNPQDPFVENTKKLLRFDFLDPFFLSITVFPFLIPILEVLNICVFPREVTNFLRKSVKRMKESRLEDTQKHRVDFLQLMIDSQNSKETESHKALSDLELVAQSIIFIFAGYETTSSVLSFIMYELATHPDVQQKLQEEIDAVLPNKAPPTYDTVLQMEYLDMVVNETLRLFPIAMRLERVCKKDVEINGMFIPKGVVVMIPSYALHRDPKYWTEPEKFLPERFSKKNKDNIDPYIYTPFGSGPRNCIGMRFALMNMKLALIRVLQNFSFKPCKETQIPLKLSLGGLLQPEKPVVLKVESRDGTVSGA
# Rattus norvegicus [37] = experiment: Antiinflammatory activity in Sprague-Dawley rat assessed as inhibition of LPS-induced bronchoalveolar lavage neutrophils measured as LPS duration at 0.01 mg/ml, inhalation administered as nebulized suspension; format: functional, organism-based; settings: 0.1 mg/ml, in the assay text read “0.1 mg/ml” for “0.01 mg/ml”; how it was run: as §1
# Rattus norvegicus [38] = experiment: Antiinflammatory activity in Sprague-Dawley rat assessed as inhibition of LPS-induced bronchoalveolar lavage neutrophils at 0.01 mg/ml, inhalation administered as nebulized suspension; format: functional; how it was run: as §4
# CYP (isoform not stated) = experiment: Time dependent inhibition of CYP (unknown origin) at 50 uM; format: ADME; settings: human; read-out: TDI
# Rattus norvegicus [39] = experiment: Antiinflammatory activity in Sprague-Dawley rat assessed as inhibition of LPS-induced bronchoalveolar lavage neutrophils at 0.03 mg/ml, inhalation administered as nebulized suspension; format: functional, organism-based; how it was run: as §4
# Blood [40] = experiment: tissue or blood; settings: Rattus norvegicus, 20 h, read-out: pIC50 (converted)
# [41] = Oral bioavailability in rat at 1 mg/kg; format: ADME, organism-based; settings: in vivo
SMILES,Activity (Rattus norvegicus [1]) [nM],IC50 [2] [nM],Vd [3] [L/kg],half-life [4] [h],IC50 (PBMC) [nM],Activity (Rattus norvegicus [5]) [nM],IC50 [6] [nM],IC50 [8] [nM],Vd/F [9] [L/kg],log K [10],Vz/F (Rattus norvegicus [11]) [L/kg],ED80 (Rattus norvegicus [12]) [µg/mL],half-life [13] [h],fraction unbound [14],hepatocyte CLint [20] [µL/min/1e6 cells],microsomal CLint [24] [µL/min/mg],clearance [25] [mL/min/kg],logD [27],fraction unbound [28],half-life [33] [h],other results
Cc1csc(C(=O)N[C@H]2CC[C@@H](NC(=O)c3cc(F)cnc3Oc3cccc(-c4ccc(CN5C[C@@H](C)N[C@@H](C)C5)cc4CN4CCOCC4)c3)CC2)n1,57,20000,18,8,0.02,7,0.02,< 10,44,1.32,27,20,15,0.045,10,> 150,44,1.9,0.23,7,IC50 [7]: 0.0251 nM; Activity (Rattus norvegicus [15]): 12 nM; IC50 [16]: 0.02 nM; IC50 [17]: < 10 nM; bioavailability [18]: 16%; Activity (Rattus norvegicus [19]): 90 nM; Activity (Rattus norvegicus [21]): 2 nM; ED80 (Rattus norvegicus [22]): 0.2 µg/kg; Activity (Rattus norvegicus [23]): 30 nM; Activity (Rattus norvegicus [26]): 22 nM; IC50 (Blood [29]): 0.316 nM; clearance [30]: 34 mL/min/kg; Vd [31]: 26 L/kg; ED80 (Rattus norvegicus [32]): 23 nM
Cc1cc(C(=O)N[C@H]2CC[C@@H](NC(=O)c3cc(F)cnc3Oc3cccc(-c4ccc(O)cc4CN4CCOCC4)c3)CC2)nn1C,,31600,2.6,,0.0631,,,,,,76,,,0.056,120,> 150,69,3.1,0.1,13,inhibition (Rattus norvegicus [34]): Active; inhibition (Rattus norvegicus [35]): Active; IC50 (Cytochrome P450 2D6): > 10000 nM; IC50 (Cytochrome P450 2C19): 6310 nM; solubility [36]: 250 µM; IC50 (Cytochrome P450 2C9): 251 nM; IC50 (Cytochrome P450 3A4): 501 nM; inhibition (Rattus norvegicus [37]): Active; inhibition (INH) (Rattus norvegicus [38]): 37%; inhibition at 50 µM (CYP (isoform not stated)): 73%
Cc1ccc(O)c(C(=O)N[C@H]2CC[C@@H](NC(=O)c3cc(F)cnc3Oc3cccc(-c4ccc(CN5C[C@@H](C)N[C@@H](C)C5)cc4CN4CCOCC4)c3)CC2)c1,33,6310,16,9,0.0398,5,0.0251,< 10,25,1.88,30,60,15,0.013,13,78,50,2.8,0.083,7,inhibition (Rattus norvegicus [34]): Active; inhibition (Rattus norvegicus [39]): Active; inhibition (Rattus norvegicus [35]): Active; solubility [36]: 213 µM; IC50 (Blood [40]): 0.501 nM; Activity (Rattus norvegicus [15]): 26 nM; bioavailability [18]: 6%; Activity (Rattus norvegicus [19]): 123 nM; Activity (Rattus norvegicus [21]): 9 nM; ED80 (Rattus norvegicus [22]): 0.6 µg/kg; Activity (Rattus norvegicus [23]): 88 nM; Activity (Rattus norvegicus [26]): 14 nM; IC50 (Blood [29]): 12.6 nM; clearance [30]: 19 mL/min/kg; inhibition (Rattus norvegicus [38]): Active; Vd [31]: 13 L/kg; ED80 (Rattus norvegicus [32]): 78 nM; bioavailability [41]: < 16%
